This note sets out measurements from ChEMBL document CHEMBL2177085 (J Med Chem, 2012).

The nature of experiment [1]: Inhibition of angiogenesis in chick embryo model assessed as reduction in vessel growth at 26 nM incubated for 24 hrs. The experiment is classed as functional, Gallus gallus. In outline:
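White leghorn eggs incubated at 37.5 °C, 62% humidity. At 70 h, albumen removed and shell windowed. From 75 h, 15 agarose pellets (from a 26 mM DMSO stock in 2% agarose; final concentration 26 nM) placed on the area vasculosa.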

Experiment [2] concerns MKN-45. The experiment can be described thus: Induction of apoptosis in human MKN45 assessed as accumulation at subG1 phase at 10 uM incubated for 7 days by flow cytometry (reference value: 10.9 +/- 3.2%). In kind it is functional. In general terms: Flow cytometry measures light scatter and fluorescence of single cells or particles in a stream.
Experiment [3] concerns the target Vascular endothelial growth factor receptor 2 (Homo sapiens, UniProt P35968). The experiment can be described thus: Inhibition of VEGFR2 assessed as enzyme residual activity at 10 uM relative to untreated control. In outline: (§1)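 Residual kinase activity at 10 μM compound, determined by a commercial kinase profiling service (Millipore) across 15 kinases of different classes. Each compound tested in duplicate.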

In experiment [4] the test system is MKN-45. Description: Induction of apoptosis in human MKN45 assessed as accumulation at subG1 phase at 1 uM incubated for 7 days by flow cytometry (reference value: 10.9 +/- 3.2%). The experiment is classed as functional.
In experiment [5] the test system is MOLM-14. Description: Cytotoxic activity against human MOLM14 cells assessed as cell viability at 1 uM incubated for 3 days by MTT assay. The following applies: MOLM-14, 72 h, read-out: Activity. The experiment is classed as functional. Put shortly: (§2)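 MTT viability: exponentially growing cells, 10 000 viable cells/well in RPMI plated overnight, then exposed to test compounds for 3 days (HT-29, Molm-14) or 5 days (Mkn-45) at 37 °C, 5% CO2. MTT added for 4 h, then SDS/HCl solubilization overnight and absorbance read at 562 nm. Viability is expressed relative to untreated cells (100%). Triplicate.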
(In general: Tetrazolium assays rely on reduction of a dye to a coloured formazan, in cell work by metabolically active cells.)

Experiment [6] has as its target Cyclin-dependent kinase 2/cyclin A (Homo sapiens) (UniProt P24941+P20248+P78396). Description: Inhibition of CDK2/cyclinA assessed as enzyme residual activity at 10 uM relative to untreated control. In kind it is protein-complex assay. Put shortly: as §1
Experiment [7] has as its system MKN-45. Description: Cytotoxic activity against human MKN45 cells assessed as cell viability at 20 uM incubated for 5 days by MTT assay. The experiment is classed as functional. The following applies: MKN-45, 120 h, read-out: Activity. In outline: as §2
The target of experiment [8] is Cyclin-dependent kinase 1/cyclin B1 (Homo sapiens) (UniProt P06493+P14635). The experiment can be described thus: Inhibition of CDK1/cyclinB assessed as enzyme residual activity at 10 uM relative to untreated control. In kind it is protein-complex assay. Put shortly:
as §1

Experiment [9] deals with MKN-45. The experiment can be described thus: Induction of apoptosis in human MKN45 assessed as accumulation at subG1 phase at 5 uM incubated for 7 days by flow cytometry (reference value: 10.9 +/- 3.2%). The experiment is classed as functional.
For experiment [10], the system named is MKN-45. The experiment can be described thus: Induction of apoptosis in human MKN45 assessed as accumulation at subG1 phase at 20 uM incubated for 7 days by flow cytometry (reference value: 10.9 +/- 3.2%). In kind it is functional.
Experiment [11] has as its target Protein kinase C gamma type (Homo sapiens) (UniProt P05129). Description: Inhibition of PKCgamma assessed as enzyme residual activity at 10 uM relative to untreated control. In outline:
as §1

The subject of experiment [12] is HUVEC. The experiment can be described thus: Induction of apoptosis in human HUVEC assessed as accumulation at subG1 phase at 0.79 uM incubated for 4 days by flow cytometry (reference value: 15.4 +/- 1.5%). The experiment is classed as functional.
Experiment [13] concerns MOLM-14. The experiment can be described thus: Cytotoxic activity against human MOLM14 cells assessed as cell viability at 50 uM incubated for 3 days by MTT assay. The experiment is classed as functional. The following applies: MOLM-14, 72 h, read-out: Activity. In outline:
as §2

The test system of experiment [14] is MOLM-14. Description: Cytotoxic activity against human MOLM14 cells assessed as cell viability at 0.5 uM incubated for 3 days by MTT assay. The following applies: MOLM-14, 72 h, read-out: Activity. In kind it is functional. Put shortly:
as §2

In experiment [15] the target is Hepatocyte growth factor receptor (Homo sapiens) (UniProt P08581). Description: Inhibition of MET assessed as enzyme residual activity at 10 uM relative to untreated control. In outline: as §1
For experiment [16], the target named is T1, Glycogen synthase kinase-3 beta (Homo sapiens, UniProt P49841). The experiment can be described thus: Inhibition of GSK3beta assessed as enzyme residual activity at 10 uM relative to untreated control. In outline: as §1
Target sequence in this assay (P49841 whole entry, looked up): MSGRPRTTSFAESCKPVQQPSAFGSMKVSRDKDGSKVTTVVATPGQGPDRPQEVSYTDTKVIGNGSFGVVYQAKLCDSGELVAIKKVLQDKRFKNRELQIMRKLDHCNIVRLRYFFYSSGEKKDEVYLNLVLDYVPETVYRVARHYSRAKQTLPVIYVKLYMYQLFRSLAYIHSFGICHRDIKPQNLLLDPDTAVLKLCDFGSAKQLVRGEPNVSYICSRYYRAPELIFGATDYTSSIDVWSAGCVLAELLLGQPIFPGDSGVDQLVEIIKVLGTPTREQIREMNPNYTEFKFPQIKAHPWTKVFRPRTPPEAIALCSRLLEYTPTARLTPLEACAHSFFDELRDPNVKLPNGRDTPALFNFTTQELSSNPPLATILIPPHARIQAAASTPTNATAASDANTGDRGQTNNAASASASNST
In experiment [17] the target is Protein kinase C epsilon type (Homo sapiens) (UniProt Q02156). Description: Inhibition of PKCepsilon assessed as enzyme residual activity at 10 uM relative to untreated control. In outline:
as §1

Experiment [18] has as its system MKN-45. The experiment can be described thus: Cytotoxic activity against human MKN45 cells assessed as cell viability at 1 uM incubated for 5 days by MTT assay. The experiment is classed as functional. The following applies: MKN-45, 120 h, read-out: Activity. Put shortly:
as §2

In experiment [19] the test system is MKN-45. Description: Cytotoxic activity against human MKN45 cells assessed as cell viability at 0.5 uM incubated for 5 days by MTT assay. In kind it is functional. The following applies: MKN-45, 120 h, read-out: Activity. In outline: as §2
The target in experiment [20] is Platelet-derived growth factor receptor beta (Homo sapiens) (UniProt P09619). Description: Inhibition of PDGFRbeta assessed as enzyme residual activity at 10 uM relative to untreated control. Put shortly:
as §1

In experiment [21] the test system is MKN-45. Description: Induction of apoptosis in human MKN45 assessed as accumulation at subG1 phase at 15 uM incubated for 7 days by flow cytometry (reference value: 10.9 +/- 3.2%). In kind it is functional.
Experiment [22] relates to MOLM-14. The experiment can be described thus: Cytotoxic activity against human MOLM14 cells assessed as cell viability at 10 uM incubated for 3 days by MTT assay. In kind it is functional. The following applies: MOLM-14, 72 h, read-out: Activity. Put shortly:
as §2

For experiment [23], the target named is CDK6/cyclin D3 (Homo sapiens) (UniProt P30281+Q00534). Description: Inhibition of CDK6/cyclinD3 assessed as enzyme residual activity at 10 uM relative to untreated control. The experiment is classed as protein-complex assay. Put shortly:
as §1

Experiment [24] has as its target Protein kinase C iota type (Homo sapiens) (UniProt P41743). The experiment can be described thus: Inhibition of PKCiota assessed as enzyme residual activity at 10 uM relative to untreated control. Put shortly:
as §1

In experiment [25] the target is T1, Glycogen synthase kinase-3 beta. The experiment can be described thus: Inhibition of GSK3beta. Put shortly:
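IC50 determined by a commercial kinase profiling service (Millipore IC50 Profiler); duplicate testing.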
Target sequence in this assay (P49841 whole entry): as the sequence (P49841 whole entry, looked up) above

Experiment [26] has as its system MKN-45. Description: Cytotoxic activity against human MKN45 cells assessed as cell viability at 10 uM incubated for 5 days by MTT assay. The following applies: MKN-45, 120 h, read-out: Activity. In kind it is functional. Put shortly: as §2
Experiment [27] concerns the target Epidermal growth factor receptor (Homo sapiens) (UniProt P00533). Description: Inhibition of EGFR assessed as enzyme residual activity at 10 uM relative to untreated control. Put shortly:
as §1

The subject of experiment [28] is MKN-45. Description: Cytotoxic activity against human MKN45 cells assessed as cell viability at 5 uM incubated for 5 days by MTT assay. In kind it is functional. The following applies: MKN-45, 120 h, read-out: Activity. Put shortly: as §2
The subject of experiment [29] is MOLM-14. The experiment can be described thus: Cytotoxic activity against human MOLM14 cells assessed as cell viability at 20 uM incubated for 3 days by MTT assay. The experiment is classed as functional. The following applies: MOLM-14, 72 h, read-out: Activity. In outline: as §2
Experiment [30] has as its target Receptor-type tyrosine-protein kinase FLT3 (Homo sapiens) (UniProt P36888). The experiment can be described thus: Inhibition of FLT3 assessed as enzyme residual activity at 10 uM relative to untreated control. Put shortly:
as §1

Experiment [31] has as its system HUVEC. Description: Induction of apoptosis in human HUVEC assessed as accumulation at subG1 phase at 2.6 uM incubated for 4 days by flow cytometry (reference value: 15.4 +/- 1.5%). The experiment is classed as functional.
The target of experiment [32] is Protein kinase C alpha type (Homo sapiens) (UniProt P17252). The experiment can be described thus: Inhibition of PKCalpha assessed as enzyme residual activity at 10 uM relative to untreated control. Put shortly: as §1
Experiment [33] relates to MKN-45. The experiment can be described thus: Cytotoxic activity against human MKN45 cells assessed as cell viability at 50 uM incubated for 5 days by MTT assay. In kind it is functional. The following applies: MKN-45, 120 h, read-out: Activity. In outline:
as §2

Experiment [34] addresses Angiopoietin-1 receptor (Homo sapiens) (UniProt Q02763). Description: Inhibition of TIE2 assessed as enzyme residual activity at 10 uM relative to untreated control. Put shortly: as §1
For experiment [35], the target named is RAF proto-oncogene serine/threonine-protein kinase (Homo sapiens) (UniProt P04049). Description: Inhibition of c-RAF assessed as enzyme residual activity at 10 uM relative to untreated control. In outline: as §1
Chain of RAF proto-oncogene serine/threonine-protein kinase (Homo sapiens) (P04049 whole entry): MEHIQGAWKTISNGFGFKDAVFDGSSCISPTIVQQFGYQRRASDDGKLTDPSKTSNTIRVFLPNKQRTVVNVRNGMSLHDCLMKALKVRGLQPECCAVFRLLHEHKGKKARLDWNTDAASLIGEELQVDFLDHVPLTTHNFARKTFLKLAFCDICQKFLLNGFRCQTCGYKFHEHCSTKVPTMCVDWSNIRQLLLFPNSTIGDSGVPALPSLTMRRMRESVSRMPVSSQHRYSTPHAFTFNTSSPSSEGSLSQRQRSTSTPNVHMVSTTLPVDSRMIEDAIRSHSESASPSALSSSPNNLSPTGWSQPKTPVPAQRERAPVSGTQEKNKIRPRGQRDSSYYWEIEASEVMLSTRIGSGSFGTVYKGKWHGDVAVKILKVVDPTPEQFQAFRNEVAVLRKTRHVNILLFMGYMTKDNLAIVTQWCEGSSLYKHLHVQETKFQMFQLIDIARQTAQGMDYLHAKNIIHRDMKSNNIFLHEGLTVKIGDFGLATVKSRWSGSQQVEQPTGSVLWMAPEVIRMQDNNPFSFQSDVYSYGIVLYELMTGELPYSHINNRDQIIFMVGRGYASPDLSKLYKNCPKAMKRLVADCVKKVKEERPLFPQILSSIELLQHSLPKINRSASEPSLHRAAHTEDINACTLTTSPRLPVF

Chain of Platelet-derived growth factor receptor beta (Homo sapiens) (P09619 whole entry): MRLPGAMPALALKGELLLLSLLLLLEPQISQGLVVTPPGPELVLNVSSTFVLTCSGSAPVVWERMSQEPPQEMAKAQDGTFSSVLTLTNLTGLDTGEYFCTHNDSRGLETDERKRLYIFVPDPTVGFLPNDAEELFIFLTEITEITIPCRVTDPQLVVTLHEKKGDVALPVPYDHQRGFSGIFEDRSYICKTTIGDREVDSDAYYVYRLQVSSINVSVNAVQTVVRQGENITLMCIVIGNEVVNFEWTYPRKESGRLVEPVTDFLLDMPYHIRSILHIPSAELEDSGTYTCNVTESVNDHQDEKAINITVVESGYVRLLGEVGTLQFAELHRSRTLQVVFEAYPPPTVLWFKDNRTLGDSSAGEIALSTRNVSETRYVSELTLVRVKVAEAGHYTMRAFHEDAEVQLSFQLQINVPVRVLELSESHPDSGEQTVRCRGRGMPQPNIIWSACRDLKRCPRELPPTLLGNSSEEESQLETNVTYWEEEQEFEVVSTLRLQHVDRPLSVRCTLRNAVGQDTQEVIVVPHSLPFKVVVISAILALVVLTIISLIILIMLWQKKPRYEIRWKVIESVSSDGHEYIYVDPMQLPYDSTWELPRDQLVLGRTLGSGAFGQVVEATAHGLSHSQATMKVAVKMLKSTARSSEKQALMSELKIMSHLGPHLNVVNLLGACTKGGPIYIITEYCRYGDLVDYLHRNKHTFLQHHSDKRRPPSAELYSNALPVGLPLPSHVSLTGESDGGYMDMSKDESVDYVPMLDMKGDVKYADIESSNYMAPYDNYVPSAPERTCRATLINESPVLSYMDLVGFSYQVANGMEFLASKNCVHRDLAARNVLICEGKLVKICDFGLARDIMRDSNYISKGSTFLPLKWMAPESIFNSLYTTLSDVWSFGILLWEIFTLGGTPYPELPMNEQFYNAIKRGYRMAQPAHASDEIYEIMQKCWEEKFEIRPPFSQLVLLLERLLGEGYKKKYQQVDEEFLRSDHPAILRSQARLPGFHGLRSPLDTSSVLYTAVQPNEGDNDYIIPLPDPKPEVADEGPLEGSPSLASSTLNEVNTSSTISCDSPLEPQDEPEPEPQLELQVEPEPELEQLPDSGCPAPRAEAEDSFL
Chain of Vascular endothelial growth factor receptor 2 (P35968 whole entry): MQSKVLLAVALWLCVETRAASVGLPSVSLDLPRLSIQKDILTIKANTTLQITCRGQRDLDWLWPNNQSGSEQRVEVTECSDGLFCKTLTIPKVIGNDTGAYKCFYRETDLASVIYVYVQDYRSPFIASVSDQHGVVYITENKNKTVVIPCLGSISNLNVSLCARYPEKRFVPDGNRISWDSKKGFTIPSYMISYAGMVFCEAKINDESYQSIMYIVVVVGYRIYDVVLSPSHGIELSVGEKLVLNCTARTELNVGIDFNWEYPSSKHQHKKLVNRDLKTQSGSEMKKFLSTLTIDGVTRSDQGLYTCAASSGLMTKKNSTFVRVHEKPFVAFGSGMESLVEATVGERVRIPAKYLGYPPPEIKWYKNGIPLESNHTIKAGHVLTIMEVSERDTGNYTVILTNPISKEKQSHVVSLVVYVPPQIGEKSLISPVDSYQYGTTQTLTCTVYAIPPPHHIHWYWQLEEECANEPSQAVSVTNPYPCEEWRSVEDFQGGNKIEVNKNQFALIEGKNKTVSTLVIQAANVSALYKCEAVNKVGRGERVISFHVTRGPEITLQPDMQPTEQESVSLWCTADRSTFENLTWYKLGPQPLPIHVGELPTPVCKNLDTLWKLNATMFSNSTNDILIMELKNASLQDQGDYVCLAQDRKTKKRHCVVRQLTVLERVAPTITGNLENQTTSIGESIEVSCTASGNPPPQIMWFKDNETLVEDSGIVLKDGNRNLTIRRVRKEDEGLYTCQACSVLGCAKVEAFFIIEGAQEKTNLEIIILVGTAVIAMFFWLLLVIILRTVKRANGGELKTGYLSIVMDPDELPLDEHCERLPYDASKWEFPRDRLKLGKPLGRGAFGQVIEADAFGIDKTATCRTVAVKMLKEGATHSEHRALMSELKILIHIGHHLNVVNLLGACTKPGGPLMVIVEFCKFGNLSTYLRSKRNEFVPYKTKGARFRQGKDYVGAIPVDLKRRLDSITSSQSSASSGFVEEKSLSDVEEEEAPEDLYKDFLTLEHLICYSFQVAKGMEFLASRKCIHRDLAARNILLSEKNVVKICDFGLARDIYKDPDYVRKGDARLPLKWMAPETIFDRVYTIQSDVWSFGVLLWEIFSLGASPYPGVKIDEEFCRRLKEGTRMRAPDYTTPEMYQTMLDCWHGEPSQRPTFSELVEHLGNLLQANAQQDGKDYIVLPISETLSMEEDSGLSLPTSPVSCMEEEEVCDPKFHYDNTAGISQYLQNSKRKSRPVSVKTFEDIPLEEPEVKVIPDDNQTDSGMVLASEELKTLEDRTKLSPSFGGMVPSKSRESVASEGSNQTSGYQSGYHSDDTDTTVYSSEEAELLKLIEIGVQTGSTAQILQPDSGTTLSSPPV
Chain of Angiopoietin-1 receptor (Homo sapiens) (Q02763 whole entry): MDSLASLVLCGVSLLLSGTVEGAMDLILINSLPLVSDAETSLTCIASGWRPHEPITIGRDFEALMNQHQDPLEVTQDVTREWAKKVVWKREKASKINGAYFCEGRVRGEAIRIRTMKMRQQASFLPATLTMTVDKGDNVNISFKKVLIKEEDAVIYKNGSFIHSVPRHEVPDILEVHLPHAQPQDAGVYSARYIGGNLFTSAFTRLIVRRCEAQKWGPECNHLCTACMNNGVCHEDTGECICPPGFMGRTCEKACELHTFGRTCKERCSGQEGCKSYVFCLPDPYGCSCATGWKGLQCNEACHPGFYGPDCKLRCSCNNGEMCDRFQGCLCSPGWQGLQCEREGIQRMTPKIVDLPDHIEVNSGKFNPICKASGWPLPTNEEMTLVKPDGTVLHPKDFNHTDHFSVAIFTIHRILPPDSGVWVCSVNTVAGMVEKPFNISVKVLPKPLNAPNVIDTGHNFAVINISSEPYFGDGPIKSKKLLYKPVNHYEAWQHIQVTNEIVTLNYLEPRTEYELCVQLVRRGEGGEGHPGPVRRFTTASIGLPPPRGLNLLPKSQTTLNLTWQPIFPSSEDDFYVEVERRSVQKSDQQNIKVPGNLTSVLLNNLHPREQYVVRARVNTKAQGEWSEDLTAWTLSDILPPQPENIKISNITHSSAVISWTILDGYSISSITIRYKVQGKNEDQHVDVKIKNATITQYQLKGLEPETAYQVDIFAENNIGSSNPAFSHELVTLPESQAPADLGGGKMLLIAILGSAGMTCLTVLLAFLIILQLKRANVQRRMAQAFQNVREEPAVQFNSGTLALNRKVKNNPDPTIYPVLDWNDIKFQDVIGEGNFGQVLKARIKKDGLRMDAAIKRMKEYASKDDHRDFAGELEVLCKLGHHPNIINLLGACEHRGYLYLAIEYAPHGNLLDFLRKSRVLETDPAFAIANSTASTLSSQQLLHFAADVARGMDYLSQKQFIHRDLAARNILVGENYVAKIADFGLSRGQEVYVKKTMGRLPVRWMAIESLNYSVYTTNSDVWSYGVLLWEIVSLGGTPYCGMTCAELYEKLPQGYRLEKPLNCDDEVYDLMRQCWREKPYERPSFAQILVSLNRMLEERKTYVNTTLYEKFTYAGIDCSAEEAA

As to `COc1ccccc1C1=C(c2c[nH]c3ncccc23)C(=O)NC1=O`, in experiment [1], the “inhibition (INH)” value is on record as 30%.
The IC50 is the concentration at which inhibition is half-maximal. Read a low IC50 as greater potency. `COc1cc(C2=C(c3c[nH]c4ncccc34)C(=O)NC2=O)cc(OC)c1OC`: the Activity with MKN-45 [2] was 37.8%; in experiment [3], 0%; in the experiment on MKN-45 [4] it was 9.3%; in [6], 94%; in experiment [8], 92%; with MKN-45 [9], 16.3%. The Activity in the experiment on MKN-45 [10] was found to be 65.9%; in [11] it was 93%; in the experiment on HUVEC [12], 26.7%; in experiment [15], 109%; in experiment [16], 50%; in [17], 77%. Besides, the Activity in experiment [20] was determined as 84%; with MKN-45 [21], 50.7%; in [23] it was 99%; in [24] it was 69%; in experiment [27], 97%; in experiment [30] it was 2%. Also, the Activity amounted to 49.2% in the experiment on HUVEC [31], 89% in [32], 77% in [34] and 111% in experiment [35]. Besides, the results for the viability at 1 µM with MOLM-14 [5] and in the experiment with MKN-45 [18] were 38.9% and 110%, respectively. For the same molecule, the viability at 20 µM in the experiment on MKN-45 [7] came out at 57.1%; with MOLM-14 [29], 3.56%. The results for the viability at 50 µM in the experiment with MOLM-14 [13] and in the experiment with MKN-45 [33] were 1.77% and 44.7%, respectively. In addition, the viability at 0.5 µM in the experiment with MOLM-14 [14] worked out at 65.9%; with MKN-45 [19] it was 113%. Moreover, the “inhibition (INH)” value in experiment [1] came to 61%. Further, the viability at 10 µM came out at 4.41% in the experiment on MOLM-14 [22] and 58.7% in the experiment with MKN-45 [26]. Also, in experiment [25], the IC50 is at least 10 µM. For the same molecule, the viability at 5 µM in the experiment with MKN-45 [28] was 86.8%.
